TAAR1 antagonist: human TAAR1 antagonists, primary screen, Fluo-8 calcium fluorescence, CHO RD-HGA16 cells; Trace amine-associated receptor 1 (Homo sapiens), Q96RJ0; antagonist; inhibition, % at 3 µM; 1.5% of 360,000 active; AID 624466, 2012;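 active = inhibition above a per-plate cutoff, the mean inhibition of test compounds on that plate plus 3 SD, cut at about 49% in these data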;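 note: 0% = DMSO plus EC80 beta-PEA response and 100% = DMSO alone without agonist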
Target sequence (Q96RJ0 whole entry, looked up): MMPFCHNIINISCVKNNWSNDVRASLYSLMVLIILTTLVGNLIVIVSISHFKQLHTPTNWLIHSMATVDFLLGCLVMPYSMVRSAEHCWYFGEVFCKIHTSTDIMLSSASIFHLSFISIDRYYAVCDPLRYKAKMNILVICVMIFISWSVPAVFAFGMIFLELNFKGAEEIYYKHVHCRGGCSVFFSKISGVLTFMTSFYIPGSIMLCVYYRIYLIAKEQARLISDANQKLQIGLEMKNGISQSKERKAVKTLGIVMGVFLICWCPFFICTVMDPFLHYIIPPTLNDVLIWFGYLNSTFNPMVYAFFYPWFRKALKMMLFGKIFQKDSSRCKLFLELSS
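Material: CHO RD-HGA16 cells bearing hTAAR1; compound dosing: one-point dosing, 3 µM nominal final; schedule: dye loading 75 min at 37 °C, then 30 min room temperature; measured by: calcium fluorescence with Fluo-8; control set: vehicle and agonist controls; replication: n of 1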
DAGLB inh: DAGLB lipase inhibitors, primary screen, biochemical, fluorescence, HTS. Diacylglycerol lipase-beta (Homo sapiens), Q8NCG7. HEK293T DAGLB membrane lysate, EnzChek fluorogenic substrate. inhibition, % at 5.17 µM. 0.059% of 340,000 active; in the data active = inhibition above about 34%;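 note: 0% = enzyme with vehicle and 100% = wells lacking enzyme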
MPTP block: mitochondrial permeability transition pore inhibitors, primary screen, biochemical, isolated mouse mitochondria, absorbance | Ca2+ swelling absorbance, 30 min | inhibition, % at 10 µM | 1.4% of 360,000 active | AID 602449, 2012;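 active = inhibition of 50% or more, scaled per plate between neutral and stimulator controls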;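 note: 0% = DMSO wells given calcium and 100% = 1 mM EGTA wells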
TAAR1 ag: human TAAR1 agonists, primary screen, Fluo-8 calcium fluorescence, CHO RD-HGA16 cells; Trace amine-associated receptor 1 (Homo sapiens), Q96RJ0; vehicle wells 0%, saturating PEA agonist 100%; activation, % at 3 µM; 0.99% of 360,000 active; AID 624467, 2012;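 active = activation above the mean activation of all test compounds in the run plus 3 SD, cut at about 38% in these data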
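Benchmarks: low control DMSO, high control PEA (EC100); System: CHO RD-HGA16 cells carrying human TAAR1 plus Gα16; Detection: Fluo-8 fluorescence, 5 s baseline then 140 s kinetic read; Schedule: 17-24 h plating, Fluo-8 75 min 37 °C, 30 min RT; Read-out basis: % activation from peak over basal fluorescence ratio, DMSO-to-PEA scaled.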
GPR7 antagonist: GPR7 receptor antagonists, primary screen, cell-based, fluorescence, single concentration. Neuropeptides B/W receptor type 1 (Homo sapiens), P48145. GPR7-expressing cells, fluorescence antagonist assay. inhibition, % at 4.4 µM. 1.1% of 290,000 active. AID 1861, 2009; in the data active = inhibition above about 16%, passing the limit was not always enough;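 note: cells stimulated with the agonist NPW; 0% = agonist with vehicle and 100% = vehicle without agonist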
Target sequence (P48145 whole entry, looked up): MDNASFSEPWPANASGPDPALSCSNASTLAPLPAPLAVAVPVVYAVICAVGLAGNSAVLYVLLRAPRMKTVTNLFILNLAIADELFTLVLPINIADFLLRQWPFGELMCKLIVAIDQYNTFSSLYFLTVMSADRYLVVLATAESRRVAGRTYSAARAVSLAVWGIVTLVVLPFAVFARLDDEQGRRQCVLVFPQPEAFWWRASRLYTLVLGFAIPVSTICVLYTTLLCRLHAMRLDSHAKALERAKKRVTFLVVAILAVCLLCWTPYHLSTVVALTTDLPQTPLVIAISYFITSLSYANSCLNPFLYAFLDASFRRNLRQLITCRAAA
* hit, by the source's call; . = no result given. Shown are actives, neighbours in structure and some others; about 4% of the full set was active somewhere.

SMILES | TAAR1 antagonist | DAGLB inh | MPTP block | TAAR1 ag | GPR7 antagonist
CC(=O)Nc1cccc(NC(=O)c2ccc3c(c2)CCN3S(=O)(=O)c2ccccc2)c1 | 50* | 0 | 0 | 5 | 8
COc1cccc(CN(C)C(=O)c2cc(COc3c(F)cccc3F)on2)c1 | 0 | -3 | 0 | 3 | 4
Cc1cccc(C)c1-n1nnnc1C1(C)CCC(=O)N1Cc1ccco1 (centres undefined) | 4 | . | 0 | 2 | .
NNC(=O)c1ccc(N2CCc3ccccc32)c([N+](=O)[O-])c1 | 55* | 28 | -1 | -1 | 5
O=C(O)CCCCCCCCCCP(=O)(c1ccccc1)c1ccccc1 | 3 | 0 | 2 | -3 | -16
COC(=O)C1=CC(=O)N2CCN=C2S1 | -6 | . | . | 1 | .
COC(=O)C1=C(C)N(C)C(=NCc2cc(OC)c(OC)c(OC)c2)NC1c1cccc(F)c1 (centres undefined) | 1 | . | . | 0 | .
c1ccc(COc2ccccc2CNC23CC4CC(CC(C4)C2)C3)cc1 | -34 | 3 | 11 | 31 | 36*
Cc1cc(C(=O)Nn2c(C)nc3ccccc3c2=O)ccc1[N+](=O)[O-] | -15 | 1 | 0 | 8 | -6
CCN=C(NCC)SC1CC(=O)N(c2cccc(OC)c2)C1=O (centres undefined) | 55* | -12 | 1 | 23 | -3
CCCCCc1c(-c2ccc(Cl)cc2)ncn1CCc1ccccc1OC | 19 | . | 4 | 28 | .
CCOC(=O)c1sc(NC(=O)CSc2nc3cccnc3n2C)nc1C | 4 | -4 | 6 | 4 | -23
COc1ccc(NC(=O)c2ccc(COc3ccccc3Br)o2)cc1OC | 80* | 3 | -1 | 4 | -11
C=CC[C@@H](CC(=O)N(CCO)Cc1ccccc1)C(=O)N[C@H](COC(=O)[C@@H](CC=C)CC(=O)OC(C)(C)C)Cc1c[nH]c2ccccc12 | 60* | -1 | 1 | 12 | .
Cc1ccc(-c2cc(C(=O)N3CCN(c4ccc(F)cc4)CC3)c3ccccc3n2)o1 | 46 | -5 | -2 | 19 | 15
Cc1nc2sccn2c(=O)c1S(=O)(=O)Nc1ccc(N2CCN(S(C)(=O)=O)CC2)cc1 | 60* | 1 | -1 | 21 | 2
C/C(=N\NC(=O)COc1ccccc1-c1ccccc1)c1ccc(O)cc1O | 50* | -3 | 37 | -1 | -7
CCOC(=O)CSc1ccc2ccccc2n1 | -15 | -2 | 0 | 1 | -3
COC(=O)[C@]12CCCCC=C1N(Cc1ccc3c(c1)OCO3)C(=O)[C@H](CC(=O)N1CCCCC1)C2 | 52* | . | -1 | 12 | .
CC(=O)Nc1cc(-c2ccccc2)cn2c(-c3cccc(C(C)=O)c3)cnc12 | 49* | . | 1 | -1 | .
C=CCNC(=O)c1c(Br)cnn1-c1ccc(C)cc1 | 13 | . | 0 | 3 | 18*
COc1ccccc1CCNC(=O)c1cccc(S(=O)(=O)N2CCc3ccccc3C2)c1 | 35 | -9 | -1 | 4 | .
N#CCC(=O)Nc1ccc(C(=O)OCC(=O)c2c[nH]c3ccccc23)cc1 | 23 | -3 | -2 | 43* | .
CC(=NNc1nc2ccccc2s1)c1ncccn1 | 74* | 2 | 1 | 49* | .
CCNC(=O)C1(C)CCCN(C(=O)c2cc(-c3cccs3)oc2C)C1 (centres undefined) | -3 | . | 1 | 1 | .
SMILES | TAAR1 antagonist | DAGLB inh | MPTP block | TAAR1 ag | GPR7 antagonist
CN1CCN(CCC(=O)N2c3ccccc3Sc3ccc(Cl)cc32)CC1 | -31 | 0 | -2 | 3 | 14
O=C(Cc1cccs1)N(CC1CCCO1)C1(C(=O)NC2CCCC2)CCCCC1 (centres undefined) | -21 | -1 | 1 | 0 | 37*
O=c1nccc(N/N=C/c2cccc(O)c2)[nH]1 | -14 | -4 | 4 | 40* | -1
CC(=NO)C1CCC2C3CCC4=CC(=NO)CCC4(C)C3C(O)CC12C (centres undefined) | 67* | 1 | 1 | 21 | .
Cc1ccc(C#CC[N+]2(CC#Cc3ccc(C)cc3)CCCCC2)cc1 | -20 | 1 | 11 | 2 | 19*
CC1(C(=O)NS(=O)(=O)c2ccc(C#N)cc2)CCN1C(=O)Cc1ccc(-c2ccccc2)cc1 (centres undefined) | -11 | . | 0 | 6 | .
O=C(Nc1cccc(Cl)c1)c1csc([C@H]2C[C@H](O)[C@@H](CO)O2)n1 | -6 | . | -1 | 6 | .
CCn1ncc(C2=NOC(C(=O)NCCc3ccccc3)C2)c1C (centres undefined) | 43 | -1 | 0 | 61* | 8
CCCCNC(=O)CSc1nc2ccc(N3CCOCC3)cc2c(=O)n1CCc1ccccc1 | 9 | -2 | 10 | 5 | 2
COc1cc(C)ccc1S(=O)(=O)NC(=O)Cn1nnc(COc2ccc3c(c2)CCCC3)c1C | -6 | . | 0 | 0 | .
COc1ccc(C(=O)c2[nH]c(N)c(C(=O)NCCc3c[nH]c4ccccc34)c2-c2ccccc2C(F)(F)F)cc1 | -3 | . | . | 8 | .
CN(Cc1ccccc1)c1cc2c(c3c1ccn3C)C1CCC2C1 (centres undefined) | -25 | . | 3 | 3 | .
COc1ccc(NC(=O)CCNC(=O)C2CCN(S(=O)(=O)c3ccccc3)CC2)cc1OC | 2 | 0 | -1 | 0 | .
COC(=O)c1ccc(NC(=S)Nc2ccccc2)cc1 | -6 | -2 | 37 | 3 | -8
CCCc1cc(=O)oc2c3c(cc(OCC(=O)NCc4ccncc4)c12)OC(C)(C)CC3 | 49* | 1 | -1 | 2 | 6
Cc1ccc(CC#N)c(-c2c(CC#N)ccc(C)c2C)c1C | 21 | -9 | -1 | 3 | .
Cc1[nH]c(C(=O)N/N=C/c2ccc(C(=O)O)cc2)c(C)c1C(=O)N/N=C/c1ccc(C(=O)O)cc1 | -13 | 2 | 2 | 3 | -3
O=C(NC(=S)Nc1cccc([N+](=O)[O-])c1)C1CCCC1 | -1 | -4 | -1 | -2 | 20*
CCCCNC(=O)c1nc(-c2cccs2)oc1-c1ccc(Cl)cc1 | -29 | . | 2 | 5 | .
CC(=O)Oc1cc(C(=O)OCC(=O)N2CCc3ccccc3C2)cc(OC(C)=O)c1OC(C)=O | -20 | 5 | -1 | 1 | .
N#CC(C#N)=C1C=CC=CN1/C(=C\c1ccccc1)C(=O)c1cccs1 | 13 | 2 | -1 | 2 | -6
O=C(CCC(=O)OCC(=O)c1ccc(C(F)(F)F)cc1)OCC(=O)c1ccc(C(F)(F)F)cc1 | -20 | . | -1 | 4 | -7
O=C(COC(=O)/C=C/c1cccc(F)c1)NC1CCCCC1 | 0 | -1 | 0 | -1 | .
COc1ccc(-c2csc(NC(=O)c3cccc(N4C(=O)CCC4=O)c3)n2)cc1C | 49* | 1 | 0 | 12 | 6

Source: PubChem BioAssay
